Broadly, the microsomal CLint is a measure of how fast metabolising enzymes remove a compound, apart from limits set by blood flow. Read a low microsomal CLint as slow turnover. One may read the solubility (kinetic) as the concentration staying in solution when a stock, usually in DMSO, is diluted into the medium. Broadly, the logD is the decadic logarithm of the distribution of all forms, ionised or not, between an organic phase and buffer at a given pH. A high value points to higher lipophilicity. The IC50 is the concentration at which inhibition is half-maximal. What is called half-life is how long it takes for the measured level to halve. Low readings indicate fast loss, high ones slow loss. What is called bioavailability is the share of a dose that reaches the circulation, judged against a reference dose that is usually intravenous. A higher bioavailability goes with much systemic uptake. In general, clearance refers to a measure of how efficiently the substance is removed, as volume per time. One may read the CL/F as the apparent clearance, not corrected for the fraction that reaches the circulation. A word on the fraction unbound: it is free concentration divided by total concentration.

Series [1] can be described thus: in vitro. To be noted: mouse.
Series [2] can be described thus: physchem.
Series [3] can be described thus: in vitro. To be noted: human.
For series [4], the target named is Phosphatidylinositol 4-kinase alpha (Homo sapiens) (UniProt P42356). The series is described as follows: Inhibition of PI4K3alpha (unknown origin) at 10 uM.
Series [5] addresses Phosphatidylinositol 4-kinase type 2-beta (Homo sapiens) (UniProt Q8TCG2). The series is described as follows: Inhibition of recombinant human full length GST-tagged PI4K2beta expressed in insect cells at 10 uM.
Series [6] deals with Phosphatidylinositol 4-kinase type 2-alpha (Homo sapiens) (UniProt Q9BTU6). The experiment in a line: Inhibition of recombinant human full length GST-tagged PI4K2alpha expressed in insect cells at 10 uM.
The nature of series [7]: physchem. To be noted: phosphate buffer, pH 7.4.
Series [8] addresses T1, Voltage-gated inwardly rectifying potassium channel KCNH2 (Homo sapiens, UniProt Q12809).
The target in series [9] is T1, Voltage-gated inwardly rectifying potassium channel KCNH2. The source holds these as a separate data set.
The target of series [10] is T2, Cytochrome P450 3A4 (Homo sapiens, UniProt P08684). The following applies: liver microsomes. (In general: Liver microsomes are vesicles of endoplasmic reticulum, rich in cytochrome P450 enzymes.)
A short description of series [11]: Thermodynamic solubility of the compound in pH 7.4 solution after 90 mins by UVLC-MS analysis. The following applies: for Therm_solubility: buffer, pH 7.4, 1.5 h; for solubility thermodynamic at 1.5 h: pH 7.4 solution, pH 7.4, read-out: Therm_solubility. It is filed as physicochemical.
The target in series [12] is Phosphatidylinositol 4-kinase beta (Homo sapiens, UniProt Q9UBF8). The experiment in a line: Inhibition of recombinant human full length GST-tagged PI4K3beta expressed in baculovirus expression system using PI lipid kinase substrate after 60 mins by ADP-Glo assay. In general terms: ADP-Glo turns the ADP formed in a reaction into a luminescent signal.
Series [13] in a line: Half life in Balb/c mouse at 1 mg/kg, iv. To be noted: Balb/c, in vivo. Format: ADME, organism-based. A digest of the protocol: (§1)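 Intravenous PK in male Balb/C mice, n=3, at 1 mpk. Vehicle was 30% DMA or 15% NMP, depending on the compound.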
Series [14] is described as follows: Oral bioavailability in Balb/c mouse at 10 mg/kg after 1 hr. It is filed as ADME, organism-based. The following applies: Balb/c, in vivo. A digest of the protocol: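 Male Balb/C mice, n=3. Oral dose of 10 mpk as a homogeneous suspension of crystalline solid in 0.1% Tween 80, 0.1% silicone antifoam, 1% methylcellulose (400 cps) in water. I.v. dose of 1 mpk in 30% DMA or 15% NMP, depending on the compound. Bioavailability was extrapolated from the i.v./p.o. experiments.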

Series [15] deals with Mus musculus. The experiment in a line: Unbound AUC (infinity) in Balb/c mouse at 10 mg/kg, po after 1 hr. Format: ADME, organism-based. To be noted: in vivo.
In series [16] the test system is Mus musculus. The experiment in a line: Unbound Cmax in Balb/c mouse at 10 mg/kg, po after 1 hr. It is filed as ADME, organism-based. The following applies: in vivo.
Series [17] can be described thus: Clearance in Balb/c mouse at 1 mg/kg, iv. Format: ADME, organism-based. To be noted: Balb/c, in vivo. A digest of the protocol:
as §1

A short description of series [18]: Apparent clearance in Balb/c mouse at 10 mg/kg, po after 1 hr. To be noted: in vivo. Format: ADME, organism-based.
In series [19] the test system is Mus musculus. The experiment in a line: Unbound AUC in Balb/c mouse at 1 mg/kg, iv. Format: ADME, organism-based. The following applies: in vivo. A digest of the protocol:
as §1

Series [20] in a line: Volume of distribution at steady state in Balb/c mouse at 1 mg/kg, iv. To be noted: Balb/c, in vivo, read-out: Vdss. It is filed as ADME, organism-based. A digest of the protocol:
as §1

Series [21] is described as follows: Fraction unbound in mouse blood. Format: ADME, tissue-based.
The conditions of series [22]: buffer, pH 7.4, 1.5 h.
For series [23], the target named is T2, Cytochrome P450 3A4.

Converted amounts (≈) assume the structure as drawn. The source made the active and inactive calls. The rule behind the calls is not given here.

T2 sequence (P08684 whole entry): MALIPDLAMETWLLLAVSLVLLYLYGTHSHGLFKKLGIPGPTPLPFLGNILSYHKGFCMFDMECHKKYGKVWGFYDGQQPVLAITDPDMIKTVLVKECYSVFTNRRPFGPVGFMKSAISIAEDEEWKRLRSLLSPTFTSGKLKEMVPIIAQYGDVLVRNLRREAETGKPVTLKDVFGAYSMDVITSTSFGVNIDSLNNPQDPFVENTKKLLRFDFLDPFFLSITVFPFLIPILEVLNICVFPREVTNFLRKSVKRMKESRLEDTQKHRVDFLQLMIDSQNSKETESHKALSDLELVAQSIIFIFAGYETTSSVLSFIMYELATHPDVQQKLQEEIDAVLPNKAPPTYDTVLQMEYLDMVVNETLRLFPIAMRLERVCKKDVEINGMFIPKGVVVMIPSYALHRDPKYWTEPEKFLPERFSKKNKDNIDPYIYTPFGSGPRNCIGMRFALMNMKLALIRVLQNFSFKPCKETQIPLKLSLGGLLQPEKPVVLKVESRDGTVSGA
T1 sequence (Q12809 whole entry): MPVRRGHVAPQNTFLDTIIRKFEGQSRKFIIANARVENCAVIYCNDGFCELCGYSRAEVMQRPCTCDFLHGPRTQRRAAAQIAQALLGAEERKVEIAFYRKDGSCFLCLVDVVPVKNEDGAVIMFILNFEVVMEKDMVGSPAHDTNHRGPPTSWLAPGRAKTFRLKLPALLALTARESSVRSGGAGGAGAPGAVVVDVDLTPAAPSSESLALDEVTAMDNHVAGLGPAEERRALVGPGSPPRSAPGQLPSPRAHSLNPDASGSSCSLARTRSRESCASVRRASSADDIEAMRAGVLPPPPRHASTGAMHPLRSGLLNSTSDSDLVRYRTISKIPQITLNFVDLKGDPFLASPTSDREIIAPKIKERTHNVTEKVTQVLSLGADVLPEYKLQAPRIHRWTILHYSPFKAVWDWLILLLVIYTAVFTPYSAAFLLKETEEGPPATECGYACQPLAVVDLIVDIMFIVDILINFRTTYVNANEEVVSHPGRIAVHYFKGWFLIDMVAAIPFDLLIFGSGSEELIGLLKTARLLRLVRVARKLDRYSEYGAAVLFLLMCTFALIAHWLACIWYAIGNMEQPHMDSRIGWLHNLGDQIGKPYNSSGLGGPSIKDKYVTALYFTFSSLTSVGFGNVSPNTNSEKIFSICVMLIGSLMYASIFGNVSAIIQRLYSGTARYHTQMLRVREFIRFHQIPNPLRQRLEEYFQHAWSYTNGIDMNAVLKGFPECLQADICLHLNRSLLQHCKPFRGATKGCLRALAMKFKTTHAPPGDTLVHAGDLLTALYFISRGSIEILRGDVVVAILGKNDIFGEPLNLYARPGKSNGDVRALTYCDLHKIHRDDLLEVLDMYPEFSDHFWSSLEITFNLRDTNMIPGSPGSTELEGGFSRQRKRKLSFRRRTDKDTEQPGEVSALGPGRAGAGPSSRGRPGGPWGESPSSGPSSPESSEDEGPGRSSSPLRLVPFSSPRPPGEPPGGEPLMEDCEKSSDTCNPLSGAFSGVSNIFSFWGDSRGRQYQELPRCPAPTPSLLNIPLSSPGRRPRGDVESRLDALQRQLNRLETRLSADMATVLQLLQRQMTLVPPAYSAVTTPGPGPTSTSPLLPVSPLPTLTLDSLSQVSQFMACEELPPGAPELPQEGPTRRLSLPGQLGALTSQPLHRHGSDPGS
Phosphatidylinositol 4-kinase beta, sequence (Q9UBF8 whole entry): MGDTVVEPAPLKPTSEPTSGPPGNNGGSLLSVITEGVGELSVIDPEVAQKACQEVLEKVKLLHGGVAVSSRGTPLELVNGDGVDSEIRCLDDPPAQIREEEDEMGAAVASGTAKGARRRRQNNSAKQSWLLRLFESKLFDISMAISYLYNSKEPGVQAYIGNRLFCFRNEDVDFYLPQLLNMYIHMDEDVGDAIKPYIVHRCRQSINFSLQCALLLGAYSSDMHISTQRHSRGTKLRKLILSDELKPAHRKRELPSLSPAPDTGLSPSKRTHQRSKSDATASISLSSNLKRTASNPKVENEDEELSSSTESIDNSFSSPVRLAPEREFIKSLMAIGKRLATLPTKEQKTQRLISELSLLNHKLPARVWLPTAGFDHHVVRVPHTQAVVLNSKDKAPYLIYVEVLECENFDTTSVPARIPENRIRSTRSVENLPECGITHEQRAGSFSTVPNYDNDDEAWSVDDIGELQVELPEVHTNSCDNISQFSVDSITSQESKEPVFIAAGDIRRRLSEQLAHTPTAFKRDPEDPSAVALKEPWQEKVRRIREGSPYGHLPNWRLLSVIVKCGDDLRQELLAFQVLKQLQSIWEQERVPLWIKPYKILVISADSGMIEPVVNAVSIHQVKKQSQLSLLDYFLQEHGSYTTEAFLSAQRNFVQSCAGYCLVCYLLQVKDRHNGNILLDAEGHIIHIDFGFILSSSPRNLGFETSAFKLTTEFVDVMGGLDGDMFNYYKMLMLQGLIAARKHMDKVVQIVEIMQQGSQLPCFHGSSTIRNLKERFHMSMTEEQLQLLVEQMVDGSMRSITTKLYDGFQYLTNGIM
Phosphatidylinositol 4-kinase type 2-beta (Homo sapiens), sequence (Q8TCG2 whole entry): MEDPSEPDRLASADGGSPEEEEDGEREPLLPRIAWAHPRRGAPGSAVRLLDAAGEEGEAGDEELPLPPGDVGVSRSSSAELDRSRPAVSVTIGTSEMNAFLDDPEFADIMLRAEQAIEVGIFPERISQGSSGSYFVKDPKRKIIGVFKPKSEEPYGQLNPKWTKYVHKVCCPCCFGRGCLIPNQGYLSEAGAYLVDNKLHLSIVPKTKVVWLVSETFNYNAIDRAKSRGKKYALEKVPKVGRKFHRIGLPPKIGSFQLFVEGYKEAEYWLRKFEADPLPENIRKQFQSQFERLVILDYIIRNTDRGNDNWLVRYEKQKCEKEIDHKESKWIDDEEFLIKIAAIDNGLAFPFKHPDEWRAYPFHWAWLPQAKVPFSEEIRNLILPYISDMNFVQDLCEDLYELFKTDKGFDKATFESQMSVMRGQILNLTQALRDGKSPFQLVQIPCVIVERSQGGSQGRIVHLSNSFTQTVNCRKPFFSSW
Phosphatidylinositol 4-kinase type 2-alpha (Homo sapiens), sequence (Q9BTU6 whole entry): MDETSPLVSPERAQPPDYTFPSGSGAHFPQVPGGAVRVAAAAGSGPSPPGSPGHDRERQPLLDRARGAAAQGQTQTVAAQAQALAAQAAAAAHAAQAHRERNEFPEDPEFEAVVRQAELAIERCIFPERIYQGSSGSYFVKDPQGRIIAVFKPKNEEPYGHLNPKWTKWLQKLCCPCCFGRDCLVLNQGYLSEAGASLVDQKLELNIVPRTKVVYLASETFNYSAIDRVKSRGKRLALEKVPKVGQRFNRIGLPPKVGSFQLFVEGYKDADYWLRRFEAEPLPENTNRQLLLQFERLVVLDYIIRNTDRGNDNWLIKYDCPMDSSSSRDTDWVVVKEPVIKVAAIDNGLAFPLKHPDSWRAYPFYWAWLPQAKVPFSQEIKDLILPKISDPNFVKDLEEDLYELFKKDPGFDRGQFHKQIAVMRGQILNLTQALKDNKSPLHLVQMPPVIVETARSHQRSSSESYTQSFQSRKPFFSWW

Turning to `Cc1ccc(NC(=O)N2CCN(c3nc(N)nc4sc(-c5cccnc5)nc34)CC2)cc1`, the microsomal CLint at 0.75 h, 3 µM in “in vitro [1]” (microsomes) was found to be 72 µL/min/mg; in the series “in vitro [3]” (microsomes), 32 µL/min/mg. In addition, in the series “physchem [2]” (pH 7.4 solution), the solubility (kinetic) at 1.5 h stood at 9 µM (≈ 4.02 µg/mL). The inhibition result in [4], in [5] and in [6] was “inactive” each time. Moreover, the logD at 1.5 h in “physchem [7]” amounted to 3.42. For the same molecule, the IC50 in series [8] was 2000 nM.
With `COc1ccc(NC(=O)N2C3CCC2CN(c2nc(N)nc4scnc24)C3)cc1`, the solubility (kinetic) at 1.5 h in “physchem [2]” (buffer, pH 7.4) is more than 350 µM. The IC50 entry (in series [9]; against Cytochrome P450 3A4 [10]) was “Nd(Insoluble)” each time. Further, the Therm_solubility result in series [11] is reported as “Nd(Insoluble)”.
Turning to `Nc1nc(N2CCN(C(=O)Nc3ccccc3)CC2)c2ncsc2n1`, the solubility (kinetic) at 1.5 h in the series “physchem [2]” (buffer, pH 7.4) was found to be 178 µM (≈ 63.3 µg/mL). The molecule further returned a logD at 1.5 h in the series “physchem [7]” of 2.21.
The corresponding values for `Nc1nc(N2CCN(C(=O)Nc3ccc(OC(F)(F)F)cc3)CC2)c2ncsc2n1` are 12 µM (≈ 5.27 µg/mL) and 3.39.
In turn, `COc1ccc(NC(=O)N2CCN(c3nc(N)nc4sncc34)[C@@H](C)C2)c(C)c1` registered a kinetic solubility at 1.5 h in “physchem [2]” (buffer, pH 7.4) of more than 350 µM. In the series “physchem [7]”, this molecule gave a logD at 1.5 h of 1.96. For the same molecule, in series [11], the solubility thermodynamic at 1.5 h was determined as 52 µM (≈ 21.5 µg/mL).
Molecule `Nc1nc(N2CCN(C(=O)c3cn4ccccc4n3)CC2)c2ncsc2n1` came in with a kinetic solubility at 1.5 h in “physchem [2]” (buffer, pH 7.4) of more than 350 µM. The logD at 1.5 h in “physchem [7]” turned out to be 1.58.
The corresponding values for `Cc1cccc(NC(=O)N2CCN(c3nc(N)nc4scnc34)CC2)c1` are 34 µM (≈ 12.6 µg/mL) and 2.81.
Consider `COc1ccc(NC(=O)C2CCN(c3nc(N)nc4scnc34)CC2)cc1`, for which, in series [12], the IC50 was more than 6000 nM.
On to `COc1ccc(NC(=O)N2CCN(c3nc(N)nc4c3ncn4C)[C@@H](C)C2)c(C)c1`, for which the microsomal CLint at 0.75 h, 3 µM in “in vitro [1]” (liver microsomes) turned out to be 10 µL/min/mg; in the series “in vitro [3]” (liver microsomes), 9 µL/min/mg. Moreover, the kinetic solubility at 1.5 h in “physchem [2]” (buffer, pH 7.4) is more than 350 µM. In series [13], this molecule gave a half-life of 48 min. The same molecule had a bioavailability in series [14] of 39%. For the same molecule, the values for the fAUC in the series with Mus musculus [15] and with Mus musculus [19] were 1.746 µM·h and 0.447 µM·h, respectively. Also, in the series on Mus musculus [16], the fCmax is recorded as 1087 nM. Also, the clearance in series [17] came to 19 mL/min/kg. In addition, the CL/F in series [18] worked out at 46 mL/min/kg. The Vd in series [20] worked out at 0.8 L/kg. Moreover, the fraction unbound in [21] is 0.2. The molecule further came in with a logD at 1.5 h in the series “physchem [7]” of 1.35. In [11], the solubility thermodynamic at 1.5 h amounted to 150 µM (≈ 61.6 µg/mL).
In turn, `COc1ccc(NC(=O)N2CCN(c3nc(N)nc4scnc34)CC2)c(C)c1` registered a kinetic solubility at 1.5 h in the series “physchem [2]” (buffer, pH 7.4) of 33 µM (≈ 13.2 µg/mL). Besides, the logD at 1.5 h in the series “physchem [7]” was 2.03.
`COc1ccc(NC(=O)N2CCN(c3nc(N)nc4scnc34)C(C)C2C)cc1` (centres undefined) had a kinetic solubility at 1.5 h in “physchem [2]” (buffer, pH 7.4) of more than 350 µM. Moreover, the IC50 result (in series [9]; on Cytochrome P450 3A4 [10]) was “Nd(Insoluble)” throughout. Further, in series [11], the Therm_solubility entry was “Nd(Insoluble)”.
In turn, `Cc1ccc(NC(=O)N2CCN(c3nc(N)nc4scnc34)CC2)cc1` displayed a solubility (kinetic) at 1.5 h in the series “physchem [2]” (buffer, pH 7.4) of 21 µM (≈ 7.76 µg/mL). The molecule further registered a logD at 1.5 h in the series “physchem [7]” of 2.55.
For the molecule `COc1ccc(NC(=O)N2CCN(c3nc(N)nc4sc(-c5ccccc5)nc34)CC2)cc1`, the values for the microsomal CLint at 0.75 h, 3 µM in “in vitro [1]” (liver microsomes) and in “in vitro [3]” (liver microsomes) were 20 µL/min/mg and 13 µL/min/mg, respectively. The solubility (kinetic) at 1.5 h in the series “physchem [2]” (buffer, pH 7.4) turned out to be 6 µM (≈ 2.77 µg/mL). The logD entry in [22] is listed as “Nd(Insoluble)”. The IC50 on Cytochrome P450 3A4 [23] is more than 20000 nM; in series [8], 1700 nM.
`COc1ccc(NC(=O)N2CCN(c3nc(N)nc4scnc34)CC2C)cc1` (centres undefined) yielded a kinetic solubility at 1.5 h in the series “physchem [2]” (buffer, pH 7.4) of more than 350 µM. The IC50 result (in series [9]; against Cytochrome P450 3A4 [10]) was “Nd(Insoluble)” in each case. For the same molecule, the Therm_solubility entry in [11] is on record as “Nd(Insoluble)”.
`COc1ccc(CNC(=O)N2CCN(c3nc(N)nc4scnc34)CC2)cc1` yielded a solubility (kinetic) at 1.5 h in the series “physchem [2]” (buffer, pH 7.4) of 33 µM (≈ 13.2 µg/mL). Besides, the logD at 1.5 h in “physchem [7]” amounted to 2.22.
In the series “physchem [2]” (buffer, pH 7.4), `COc1ccc(NC(=O)N2C[C@H](C)N(c3nc(N)nc4scnc34)C[C@H]2C)cc1` returned a kinetic solubility at 1.5 h of 88 µM (≈ 36.4 µg/mL). In addition, the IC50 entry (in [9]; on Cytochrome P450 3A4 [10]) was “Nd(Insoluble)” each time. Further, the Therm_solubility entry in series [11] is “Nd(Insoluble)”.
The molecule `COc1ccc(CC(=O)N2CCN(c3nc(N)nc4scnc34)CC2)cc1OC` came in with a solubility (kinetic) at 1.5 h in “physchem [2]” (buffer, pH 7.4) of more than 350 µM. This molecule also yielded a logD at 1.5 h in the series “physchem [7]” of 1.5.

Source of the values: ChEMBL document CHEMBL4190408 (J Med Chem, 2018).
